The record followed here is ChEMBL document CHEMBL4004799, “Octaminomycins A and B, Cyclic Octadepsipeptides Active against Plasmodium falciparum” (J Nat Prod, 2017).

The term IC50 denotes the concentration at which inhibition is half-maximal.

The subject of one assay is HL-60. In words: Cytotoxicity against human HL60 cells after 48 hrs by WST-8 assay. The assay is classed as cell-based. To be noted: HL-60, 48 h. Put shortly: (§1)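 Cells were seeded in 96-well plates and exposed to compounds for 48 h. HL-60 cells were grown at 37 °C in RPMI-1640 with 10% FBS. tsFT210 cells, a mouse FM3A cdc2 temperature-sensitive mutant, were grown at 32 °C in RPMI-1640 with 5% calf serum. WST-8 was added at 1/10 volume for 1 h, and growth was read as absorbance at 450 nm.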
Background: Tetrazolium assays rely on reduction of a dye to a coloured formazan, in cell work by metabolically active cells.

A short description of assay [1]: Cytotoxicity against temperature-sensitive mouse FT210 cells after 48 hrs by WST-8 assay. It is filed as cell-based. To be noted: FT210, 48 h. The method, boiled down:
as §1

The subject of another assay is Staphylococcus aureus. In words: Antimicrobial activity against Staphylococcus aureus 209 up to 30 uM after 24 hrs by broth microdilution assay. It is filed as functional. Background: Dilution methods test growth across graded concentrations, often in twofold steps.
In assay [2] the test system is Plasmodium falciparum. In words: Antimalarial activity against chloroquine-resistant Plasmodium falciparum Dd2. It is filed as functional. Put shortly: (§2)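 P. falciparum strains maintained at 37 °C under 5.0% CO2 in human erythrocytes (3% hematocrit), RPMI1640 with 10% human plasma; assay run per an earlier published method; IC50 in μM.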
A further assay deals with HeLa. In words: Cytotoxicity against human HeLa cells after 48 hrs by WST-8 assay. The assay is classed as cell-based.
Another assay relates to Pyricularia oryzae. Nature of the assay: Antimicrobial activity against Pyricularia oryzae kita-1 up to 30 uM after 48 hrs by broth microdilution assay. The assay is classed as functional.
The test system of the next assay is Escherichia coli. Nature of the assay: Antimicrobial activity against Escherichia coli HO141 up to 30 uM after 24 hrs by broth microdilution assay. The assay is classed as functional.
In a further assay the test system is Candida albicans. Nature of the assay: Antimicrobial activity against Candida albicans JCM1542 up to 30 uM after 24 hrs by broth microdilution assay. The assay is classed as functional.
The subject of another assay is Aspergillus fumigatus. Nature of the assay: Antimicrobial activity against Aspergillus fumigatus Af293 up to 30 uM after 48 hrs by broth microdilution assay. The assay is classed as functional.
Assay [3] has as its system Plasmodium falciparum. Nature of the assay: Antimalarial activity against chloroquine-sensitive Plasmodium falciparum 3D7. The assay is classed as functional. The method, boiled down:
as §2

In another assay the test system is NRK. In words: Cytotoxicity against rat NRK cells infected with temperature-sensitive mutant of Rous sarcoma virus after 48 hrs by WST-8 assay. The assay is classed as cell-based. The method, boiled down: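 Rat kidney cells infected with ts25 (T-class Rous sarcoma virus Prague mutant) grown at permissive 32 °C in MEM + 10% calf serum; […] cells/well seeded, compounds applied 48 h; WST-8 (1/10 volume) added for 1 h, growth read as absorbance at 450 nm.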

For assay [4], the system named is Plasmodium falciparum. In words: Antimalarial activity against chloroquine-resistant Plasmodium falciparum K1. It is filed as functional. Put shortly:
as §2

The source made the active and inactive calls. No cut-off for these calls is given here. Where a SMILES comes first, the peptide text is derived from it. Bridges are numbered along the chain shown (N, C = ends). [ ]: non-standard residue; d: D form. The star is where a group is joined. NMeY = CN[C@@H](Cc1ccc(O)cc1)C(=O)O; Propionyl = CCC(=O)*

With `CC(=O)N[C@@H]1C(=O)N[C@@H](Cc2ccccc2)C(=O)N[C@H](CC(C)C)C(=O)N[C@@H](C(C)C)C(=O)N2CCC[C@H]2C(=O)N[C@@H](CC(C)C)C(=O)N(C)[C@@H](Cc2ccc(O)cc2)C(=O)N2CCC[C@H]2C(=O)O[C@@H]1C` (Ac-TF[dL]VPL[NMeY]P; ester 1-C), the IC50 was greater than 30 µM with HL-60; greater than 30 µM in [1]; 1.1 µM in the assay with Plasmodium falciparum [2]; greater than 30 µM in the assay on HeLa; 1.5 µM with Plasmodium falciparum [3]; greater than 30 µM with NRK. In the assay on Plasmodium falciparum [4], half-maximal inhibition (IC50) was put at 0.83 µM. The outcome in the assay with Staphylococcus aureus, in the assay with Pyricularia oryzae, in the assay with Escherichia coli, in the assay with Candida albicans and in the assay on Aspergillus fumigatus was inactive.

Regarding `CCC(=O)N[C@@H]1C(=O)N[C@@H](Cc2ccccc2)C(=O)N[C@H](CC(C)C)C(=O)N[C@@H](C(C)C)C(=O)N2CCC[C@H]2C(=O)N[C@@H](CC(C)C)C(=O)N(C)[C@@H](Cc2ccc(O)cc2)C(=O)N2CCC[C@H]2C(=O)O[C@@H]1C` (Propionyl-TF[dL]VPL[NMeY]P; ester 1-C), the IC50 with HL-60 was greater than 30 µM; in assay [1] it was greater than 30 µM; in the assay with Plasmodium falciparum [2], 1.6 µM; in the assay with HeLa, greater than 30 µM; with Plasmodium falciparum [3] it was 1.5 µM; with NRK it was greater than 30 µM. The IC50 in the assay with Plasmodium falciparum [4] was 1.3 µM. Besides, the outcome in the assay on Staphylococcus aureus, in the assay with Pyricularia oryzae, in the assay on Escherichia coli, in the assay on Candida albicans and in the assay with Aspergillus fumigatus was inactive.
